The source made the active and inactive calls. The calls are words filed in the database; no cut-off is given here.

The values below come from ChEMBL document CHEMBL4145471, “New 1,5 and 2,5-disubstituted tetrazoles-dependent activity towards surface barrier of Candida albicans” (Eur J Med Chem, 2018).

Data set [1] concerns Candida albicans. Put plainly: Antifungal activity against Candida albicans ATCC 90028 assessed as reduction in cell adherence to human Caco2 cells at 16 ug/ml preincubated for 2 hrs followed by compound washout and resuspended in RPMI medium measured after 18 hrs by colony counting assay relative to control. Details: scale not given: the % may be the effect or the level left. The format is functional. A digest of the protocol: (§1)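 Yeasts grown 18 h in YEPD at 30°C, then exposed at 10^4/mL to compound in RPMI for 2 h at 35°C with shaking. Washed twice in PBS, resuspended in RPMI and added to Caco-2 monolayers (18 h culture in EMEM/10% FCS) for 2 h at 37°C, 5% CO2. Non-adherent cells rinsed off, Caco-2 lysed with water, and adherent yeasts counted as colonies on Sabouraud agar after 18 h at 30°C. Expressed as % of cells added versus untreated; three experiments.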

In data set [2] the test system is Candida albicans. Put plainly: Antifungal activity against Candida albicans ATCC 90028 assessed as total FIC index at 80 ug/ml in presence of fluconazol after 48 hrs by checkerboard-based XTT assay. The class given is functional. A digest of the protocol: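 Checkerboard against strain ATCC 90028, inoculum per M27-A3: fluconazole 80-1.25 µg/mL on one axis, tetrazole 80-1.25 µg/mL on the other. Plates at 35°C for 48 h, then XTT metabolic reduction read at 475 nm (660 nm reference). Activity is the drop in mean absorbance against untreated growth control. FICs and their summed FIC index are taken at 50% reduction in metabolic activity.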
Background: Tetrazolium assays rely on reduction of a dye to a coloured formazan, in cell work by metabolically active cells.

For data set [3], the system named is Candida albicans. The data set can be described thus: Synergistic antifungal activity against Candida albicans ATCC 90028 at 40 ug/ml after 48 hrs in presence of 2.5 ug/ml fluconazol by checkerboard assay relative to control. The class given is functional. A digest of the protocol:
(§2)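 Checkerboard microdilution (M27-A3) on C. albicans ATCC 90028 in RPMI 1640: fluconazole (80-1.25 µg/mL) crossed with tetrazole (80-1.25 µg/mL final), incubated at 35°C for 48 h. Growth by OD405 at 18 and 48 h, endpoint taken as 100% inhibition. FIC index = sum of the two agents' FICs; <1 synergism, >1 antagonism.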

The test system of data set [4] is Candida albicans. Put plainly: Synergistic antifungal activity against Candida albicans ATCC 90028 at 1.25 ug/ml after 48 hrs in presence of 2.5 ug/ml fluconazol by checkerboard assay relative to control. The format is functional. A digest of the protocol: as §2
The test system of data set [5] is Candida albicans. Put plainly: Induction of apoptosis in Candida albicans ATCC 90028 protoplast assessed as early apoptotic cells at 16 ug/ml after 18 hrs Annexin V-FITC/propidium iodide staining based flow cytometry ( Rvb = 0.13 +/- 0.06%). The class given is functional.
The test system of data set [6] is Candida albicans. Put plainly: Induction of necrosis in Candida albicans ATCC 90028 protoplast at 16 ug/ml after 18 hrs Annexin V-FITC/propidium iodide staining based flow cytometry (reference value: 40.48 +/- 16.81%). The format is functional. On the technique in general: A flow cytometer gives signals particle by particle.
Data set [7] in a line: Toxicity in Galleria mellonella larvae assessed as survival at 256 ug/ml after 96 hrs relative to control. The format is organism-based. The note with it: in vivo. A digest of the protocol:
(§3)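 Uninfected larvae, groups of 10, injected with compound in RPMI at 256, 16 or 0.0313 µg/mL; PBS-injected larvae as controls. Kept at 37°C in darkness up to 96 h, monitored daily; death is no response to physical stimuli. Mobility, cocoon formation, melanization and survival scored as health index. Three independent experiments, samples in duplicate; Wilcoxon signed-rank test vs control.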

Data set [8] is described as follows: Toxicity in Galleria mellonella larvae assessed as survival at 0.0313 ug/ml after 96 hrs relative to control. The format is organism-based. The settings on record: in vivo. The procedure, abridged:
as §3

For data set [9], the system named is Candida albicans. Put plainly: Antifungal activity against Candida albicans ATCC 90028 assessed as growth inhibition at 100 ug/ml after 7 days in presence of sorbitol by M27-A3 microdilution method. The format is functional, organism-based. A digest of the protocol: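 Osmotic protection variant of M27-A3. Tetrazoles serially diluted (1.04-400 µg/mL) in Sabouraud dextrose broth; inoculum 1.7×10^3 CFU/mL in SDB with sorbitol at 0.8 M final. Plates at 35°C, read visually and at OD405 after 2 and 7 days; triplicate.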
On the technique in general: In broth dilution the organism is exposed to a series of concentrations in liquid medium.

Data set [10] in a line: Toxicity in Galleria mellonella larvae assessed as survival at 16 ug/ml after 96 hrs relative to control. The class given is organism-based. The note with it: in vivo. A digest of the protocol: as §3
Data set [11] has as its system Candida albicans. Put plainly: Induction of apoptosis in Candida albicans ATCC 90028 protoplast assessed as late apoptotic cells at 16 ug/ml after 18 hrs Annexin V-FITC/propidium iodide staining based flow cytometry ( Rvb = 0.20 +/- 0.28%). The format is functional.
Data set [12] concerns Candida albicans. The data set can be described thus: Induction of apoptosis in Candida albicans ATCC 90028 protoplast assessed as viable cells at 16 ug/ml after 18 hrs Annexin V-FITC/propidium iodide staining based flow cytometry ( Rvb = 59.19 +/- 11%). The format is functional.
Data set [13] has as its system Candida albicans. Put plainly: Induction of late apoptosis in Candida albicans ATCC 90028 biofilms assessed as formation of condense chromatin at 16 ug/ml after 18 hrs by propidium iodide/acridine orange staining based confocal laser scanning microscopic analysis. The format is functional, organism-based. A digest of the protocol:
(§4)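 Caco-2-free model: the TR146 epithelial layer, 21 days post-seeding on filter inserts, was inoculated with 1.0–1.2×10^5/mL log-phase ATCC 90028 yeast. Biofilms were treated at 256, 16 or 0.0313 µg/mL for 18–48 h at 37°C in 5% CO2 and washed with PBS. Unfixed cells were stained with propidium iodide (5 µg/mL) and acridine orange, then imaged by confocal laser scanning microscopy.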

The subject of data set [14] is Candida albicans. The data set can be described thus: Induction of necrosis in Candida albicans ATCC 90028 biofilms assessed as loss of cell membrane integrity at 0.03 ug/ml after 18 hrs by propidium iodide/acridine orange staining based confocal laser scanning microscopic analysis. The class given is functional, organism-based. The procedure, abridged: as §4
Data set [15] concerns Candida albicans. Put plainly: Induction of necrosis in Candida albicans ATCC 90028 biofilms assessed as loss of cell membrane integrity at 16 ug/ml after 18 hrs by propidium iodide/acridine orange staining based confocal laser scanning microscopic analysis. The class given is functional, organism-based. The procedure, abridged: as §4
The test system of data set [16] is Candida albicans. Put plainly: Induction of necrosis in Candida albicans ATCC 90028 biofilms at 256 ug/ml after 18 hrs by propidium iodide/acridine orange staining based confocal laser scanning microscopic analysis. The format is functional, organism-based. A digest of the protocol:
as §4

Data set [17] concerns Candida albicans. Put plainly: Antifungal activity against Candida albicans ATCC 90028 assessed as reduction in cell adherence to human Caco2 cells at 0.0313 ug/ml preincubated for 2 hrs followed by compound washout and resuspended in RPMI medium measured after 18 hrs by colony counting assay relative to control. The format is functional. Further details: scale not given: the % may be the effect or the level left. The procedure, abridged:
as §1

Data set [18] relates to Candida albicans. Put plainly: Antifungal activity against Candida albicans ATCC 90028 assessed as reduction in cell adherence to human Caco2 cells at 256 ug/ml preincubated for 2 hrs followed by compound washout and resuspended in RPMI medium measured after 18 hrs by colony counting assay relative to control. The class given is functional. Details: scale not given: the % may be the effect or the level left. A digest of the protocol: as §1

The subject of data set [19] is Candida albicans. The data set can be described thus: Antifungal activity against Candida albicans ATCC 90028 infected in Galleria mellonella larvae assessed as survival at 16 ug/ml treated for 30 to 60 mins post infection and measured after 48 hrs. The format is functional, organism-based. The procedure, abridged: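 G. mellonella larvae (195±17 mg, ethanol-disinfected) were given 10 µL C. albicans suspension into the last right proleg. A single 10 µL dose at 16 µg/mL in RPMI (diluted from 1600 µg/mL stock) went into the last left proleg, either 30 min or 1 h after infection or 1 h or 30 min before it. Survival was checked every 24 h for 2 days. Untreated infected larvae and PBS-injected larvae served as controls; ≥3 independent experiments, mean±SEM.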

The subject of data set [20] is Candida albicans. The data set can be described thus: Induction of early apoptosis in Candida albicans ATCC 90028 biofilms at 256 ug/ml after 18 hrs by propidium iodide/acridine orange staining based confocal laser scanning microscopic analysis. The format is functional, organism-based. The procedure, abridged:
as §4

For `Cc1ccc(-c2nnn(CCCN3CCOCC3)n2)cc1`, the Activity in data set [1] was 14.18%. Besides, in [2], the “fractional inhibitory concentration index (FICI)” value is given as greater than 6.25. Further, the “growth inhibition (GI)” value in data set [3] amounted to 99.77%; in data set [4], 99.23%.

As for `ClCCCn1nnnc1-c1ccccc1Cl`, the Activity in data set [5] worked out at 8%; in data set [6], 89.92%; in data set [11], 0.23%; in data set [12], 1.85%. For the same molecule, the survival at 96 h in [7], in data set [8] and in data set [10] was 100% each time. In addition, the “fractional inhibitory concentration index (FICI)” value in [2] is on record as greater than 10. In addition, in data set [9], the “growth inhibition (GI)” value was “inactive”. The “growth inhibition (GI)” value in data set [3] came out at 99.14%; in [4], 99.64%.

With `CCOC(=O)CCn1nnc(-c2ccccc2)n1`, the outcome in data set [13], in [14], in [15], in [16] and in data set [20] was Active. In addition, the Activity is 0.1% in [5]; 65.41% in data set [1]; 97.03% in data set [6]; 63.41% in data set [17]; 59.12% in data set [18]; 1.2% in data set [11]. In addition, the Activity in data set [12] came out at 1.67%. For the same molecule, the survival at 96 h in data set [7], in [8] and in data set [10] was 100% in each case. In addition, in [9], the “growth inhibition (GI)” value was “Active”. In addition, the “growth inhibition (GI)” value in data set [3] stood at 99.74%. In data set [19], the result was inactive.
